Results reported in ChEMBL document CHEMBL1141180, “Synthesis and antiviral activity of helioxanthin analogues” (J Med Chem, 2005).

Tests used:
Human gammaherpesvirus 4 [1] = test: Effective concentration to inhibit 50% of epstein Barr virus replication in a cell culture model; assay type: functional, organism-based
Hepatitis B virus [2] = test: Effective concentration to inhibit 50 % of hepatitis B virus replication in a cell culture model (3.4>10); assay type: functional, organism-based
Hepatitis C virus [3] = test: Effective concentration to inhibit 50% of hepatitis C virus replication in a cell culture model; assay type: functional, organism-based, Hepacivirus hominis
Summary of the method: (§1)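 HCV replicon Huh-Luc/neo cells grown to confluence, then treated with varying drug concentrations in DMEM with 10% dFBS for 3 days. Medium was removed and cells lysed in passive lysis buffer, shaken 15 min at room temperature. Lysate was mixed with luciferase substrate and luminescence read immediately as the measure of replicon activity.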

[4] = Effective concentration to inhibit 50% of cytomegalovirus (CMV) replication in a cell culture model; assay type: functional
Human alphaherpesvirus 1 [5] = test: Effective concentration to inhibit 50% of herpes simplex virus type 1 replication in a cell culture model; assay type: functional, organism-based
[6] = Effective concentration to inhibit 50% of human immunodeficiency virus replication in a cell culture model; assay type: functional
Human alphaherpesvirus 2 [7] = test: Effective concentration to inhibit 50% of herpes simplex virus type 2 replication in a cell culture model; assay type: functional, organism-based
MT2 = test: Cytotoxicity against MT-2 cell lines of human; assay type: functional; conditions: read-out: ID50 (the source's name)
CCRF-CEM = test: Cytotoxicity against CEM cell lines of human; assay type: functional; conditions: read-out: ID50 (the source's name)
Hepatitis C virus [8] = test: Percent inhibition against Hepatitis C virus replication in a cell culture model; assay type: functional, Hepacivirus hominis; summary of the method: as §1
Hepatitis B virus [9] = test: Effective concentration to inhibit 50% of hepatitis B virus replication in a cell culture model; assay type: functional, organism-based
Human alphaherpesvirus 2 [10] = test: Effective concentration to inhibit 50 % of Herpes simplex virus type 2 replication in a cell culture model; conditions: Oryctolagus cuniculus
Human alphaherpesvirus 2 [11] = test: Effective concentration to inhibit 50 % of herpes simplex virus type 2 replication in a cell culture model;ND=Not determined; conditions: Oryctolagus cuniculus
Human alphaherpesvirus 1 [12] = test: Effective concentration to inhibit 50 % of Herpes simplex virus type 1 replication in a cell culture model; assay type: functional, organism-based
Human gammaherpesvirus 4 [13] = test: Effective concentration to inhibit 50 % of Epstein Barr virus replication in a cell culture model; assay type: functional, organism-based, epsteinBarr virus

SMILES | EC50 (Human gammaherpesvirus 4 [1]) | EC50 (Hepatitis B virus [2]) | EC50 (Hepatitis C virus [3]) | EC50 [4] | EC50 (Human alphaherpesvirus 1 [5]) | EC50 [6] | EC50 (Human alphaherpesvirus 2 [7]) | IC50 (MT2) | IC50 (CCRF-CEM) | Inhibition (Hepatitis C virus [8]) | EC50 (Hepatitis B virus [9]) | EC50 (Human alphaherpesvirus 2 [10]) | EC50 (Human alphaherpesvirus 2 [11]) | EC50 (Human alphaherpesvirus 1 [12]) | EC50 (Human gammaherpesvirus 4 [13])
O=C(O)c1cc2ccc3c(c2c(-c2ccc4c(c2)OCO4)c1CO)OCO3 | > 20 µM | > 3.4 µM | 10 µM | 2.5 µM | 9 µM | > 10 µM | 25 µM | 10 µM | 30 µM |  |  |  |  |  | 
O=C1c2cc3ccc4c(c3c(-c3ccc5c(c3)OCO5)c2C(=O)N1CCCOCc1ccccc1)OCO4 | > 5 µM |  | 10 µM |  | > 50 µM | > 100 µM | > 50 µM | > 100 µM | > 100 µM | 62% |  |  |  |  | 
CCOC(=O)c1c(C(=O)OCC)c(-c2ccc3c(c2)OCO3)c2c3c(ccc2c1O)OCO3 | > 10 µM |  | > 10 µM |  | > 50 µM | > 15 µM |  | 15 µM | 39 µM |  | > 10 µM | > 50 µM |  |  | 
Nc1nc2c(ncn2COCCO)c(=O)[nH]1 [ACYCLOVIR] |  |  |  |  |  |  |  |  |  |  | 0.02 µM |  | 51 µM | 8 µM | 
O=C1OCc2c1cc1c(Cl)cc3c(c1c2-c1ccc2c(c1)OCO2)OCO3 | > 20 µM |  | > 10 µM | 8.8 µM | 23 µM | > 50 µM | > 25 µM | 50 µM | 27 µM |  | > 60 µM |  |  |  | 
O=C1OCc2c1cc1ccc3c(c1c2-c1ccc2c(c1)OCO2)OCO3 [HELIOXANTHIN] | > 20 µM |  | > 3 µM | 7.3 µM | 2 µM | > 2.5 µM | 35 µM | 2.5 µM | 30 µM |  | > 1 µM |  |  |  | 
O=C1OC(=O)c2c1cc1ccc3c(c1c2-c1ccc2c(c1)OCO2)OCO3 | > 20 µM |  | > 10 µM | 17.6 µM | > 50 µM | > 100 µM | > 50 µM | > 100 µM | > 50 µM |  | > 10 µM |  |  |  | 
O=c1[nH][nH]c(=O)c2c(-c3ccc4c(c3)OCO4)c3c4c(cc(Br)c3cc12)OCO4 | > 20 µM |  | 3 µM |  | 16 µM | 2.5 µM | > 20 µM | > 100 µM | 28 µM | 45% | > 10 µM |  |  |  | 
NC(=O)c1cc2ccc3c(c2c(-c2ccc4c(c2)OCO4)c1C(=O)O)OCO3 | 9 µM |  | 3 µM | 0.45 µM | 0.15 µM | > 5 µM | < 0.1 µM | 5 µM | 8.4 µM |  | 0.8 µM |  |  |  | 
Nc1ccn([C@@H]2CS[C@H](CO)O2)c(=O)n1 [LAMIVUDINE] |  |  |  |  |  |  |  |  |  |  |  |  |  |  | 0.4 µM
